Broadly, the logP is the decadic logarithm of the partition coefficient of the neutral form, usually between octanol and water. What is called inhibition is how much of the control response was suppressed. A low value points to a weak effect.

Experimental findings from ChEMBL document CHEMBL1135105, “Design, synthesis and biochemical evaluation of AC ring mimics as novel inhibitors of the enzyme estrone sulfatase (ES)” (Bioorg Med Chem Lett, 2002) are described below.

A short description of data set [1]: Partition coefficient (logP). The class given is physicochemical. The conditions noted are these: octanol/water.
For data set [2], the target named is T1, Steryl-sulfatase (Homo sapiens) (UniProt P08842).
T1 sequence (whole entry): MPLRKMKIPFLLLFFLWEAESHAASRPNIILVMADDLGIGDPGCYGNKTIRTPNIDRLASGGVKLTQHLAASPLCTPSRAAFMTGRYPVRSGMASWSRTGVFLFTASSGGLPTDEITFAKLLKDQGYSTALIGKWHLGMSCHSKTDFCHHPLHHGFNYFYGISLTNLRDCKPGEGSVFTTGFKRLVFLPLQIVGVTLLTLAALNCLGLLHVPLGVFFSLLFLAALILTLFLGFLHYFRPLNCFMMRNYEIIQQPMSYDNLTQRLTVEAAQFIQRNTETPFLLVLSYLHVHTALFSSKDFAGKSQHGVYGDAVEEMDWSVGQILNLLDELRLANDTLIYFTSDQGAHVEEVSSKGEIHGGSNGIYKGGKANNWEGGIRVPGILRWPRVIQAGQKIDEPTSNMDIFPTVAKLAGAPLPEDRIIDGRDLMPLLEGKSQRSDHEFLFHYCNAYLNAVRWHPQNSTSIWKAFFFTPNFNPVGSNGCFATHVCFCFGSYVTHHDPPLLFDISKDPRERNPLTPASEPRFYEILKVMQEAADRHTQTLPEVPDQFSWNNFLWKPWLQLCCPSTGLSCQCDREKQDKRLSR
The data set can be described thus: Compound was evaluated for its percent inhibition against the estrone sulfatase enzyme at a concentration of 5 uM. Summed up: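 Placental microsomes, diluted to 115 µg/mL in 0.05 M Tris-HCl pH 7.2, are pre-warmed 5 min at 37 °C. They are added to tubes holding [3H]estrone sulfate (300,000 dpm) and inhibitor, which was dried from ethanol under nitrogen. Incubation runs 20 min at 37 °C and is quenched with toluene. Radioactivity in the toluene extract is counted. Triplicates are run alongside no-inhibitor controls and boiled-microsome blanks.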

The target of another data set is T2, Steryl-sulfatase (Homo sapiens, UniProt P08842).
T2 sequence (P08842 whole entry): T1 sequence (whole entry)
The data set can be described thus: Compound was evaluated for its inhibitory activity against estrone sulfatase enzyme. Summed up:
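They are added to tubes holding [3H]estrone sulfate (300,000 dpm) and inhibitor, which was dried from ethanol under nitrogen. Incubation runs 20 min at 37 °C and is quenched with toluene. Radioactivity in the toluene extract is counted. Triplicates are run alongside no-inhibitor controls and boiled-microsome blanks.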

Data set [3] concerns the target T1, Steryl-sulfatase (Homo sapiens). Conditions: 10 uM.

Consider `CCCCOC(=O)c1ccc(-c2ccc(OS(N)(=O)=O)cc2)cc1`, for which the logP in data set [1] stood at 4.38. In data set [2], the inhibition was 48.4%. Further, the IC50 against Steryl-sulfatase worked out at 5.8 uM tube-1.

On to `NS(=O)(=O)Oc1ccc2c3c(c(=O)oc2c1)CCCCC3` [IROSUSTAT], for which the logP in data set [1] was 2.65. In data set [2], this compound had an inhibition of 86.8%.

Compound `N#Cc1ccc(-c2ccc(OS(N)(=O)=O)cc2)cc1` gave a lipophilicity (logP) in data set [1] of 3.48. In data set [2], this compound registered an inhibition of 44.2%. This compound also registered an IC50 at Steryl-sulfatase of 6.7 uM tube-1.

Consider `NS(=O)(=O)Oc1ccc(-c2ccccc2)cc1`, for which the lipophilicity (logP) in data set [1] was determined as 3.45. Also, in data set [2], the inhibition amounted to 5.5%. Besides, the IC50 on Steryl-sulfatase is recorded as 76.1 uM tube-1.

Consider `CCCOC(=O)c1ccc(-c2ccc(OS(N)(=O)=O)cc2)cc1`, for which the log partition coefficient (logP) in data set [1] was determined as 3.99. The same compound came in with an inhibition in data set [2] of 60.5%. At Steryl-sulfatase, the IC50 is listed as 3.5 uM tube-1.

In data set [1], `CCOC(=O)c1ccc(-c2ccc(OS(N)(=O)=O)cc2)cc1` came in with a logP of 3.52. In data set [2], the inhibition was 53.4%. In addition, the IC50 at Steryl-sulfatase is listed as 4.2 uM tube-1.

For the compound `Cc1cc(=O)oc2cc(OS(N)(=O)=O)ccc12`, in data set [1], the logP is 1.7. Also, the inhibition in data set [3] came out at 47.6%. Besides, at Steryl-sulfatase, the IC50 was 10 uM tube-1.

`COC(=O)c1ccc(-c2ccc(OS(N)(=O)=O)cc2)cc1` yielded a logP in data set [1] of 3.18. In data set [2], this compound yielded an inhibition of 44.2%. On Steryl-sulfatase, this compound showed an IC50 of 5.2 uM tube-1.

For `C[C@]12CC[C@@H]3c4ccc(OS(N)(=O)=O)cc4CCC3[C@@H]1CCC2=O` (single isomer, unassigned) [EMATE], in data set [1], the logP was 3.87. For the same compound, the IC50 at Steryl-sulfatase came out at 0.1 uM tube-1.
